Bioassay records: PubChem BioAssay, several laboratories
Shown are actives, neighbours in structure and some others; about 5.5% of the full set was active somewhere.
Yeast growth inh – chemicals that inhibit yeast BB579 growth in restrictive medium (lifespan-shortening candidates); 0.51% of 140,000 active; AID 804; S. cerevisiae BB579 growth, OD615, 48 h; inhibition, % at 10 µM;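 active = inhibition above a set limit, 3 SD over the mean compound inhibition, cut at about 44% in these data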
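System: Saccharomyces cerevisiae DeaD strain BB579, replicative lifespan model yeast. Buffer or medium: restrictive glucose-based CSMM-D medium. Doses: one dose, 10 µM compound with 0.25% DMSO. Timing: 4 h preincubation and 48 h exposure at 30 °C. Detection: turbidity as optical density at 615 nm. Benchmarks: amphotericin B 10 µg/mL, positive.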
WT yeast gro inh – growth inhibition of WT yeast, mitochondrial fusion screen; inhibition, % at 10 µM; 2.1% of 190,000 active; mitochondrial fusion phenotypic screen, WT strain; in the data active = inhibition above about 58%; tested in S. cerevisiae
Cl transport mod – modulates chloride dependent transport by human KCC2; B-score of Tl+ flux slope (higher = more flux/activation; lower = inhibition) at 10 µM; KCC2 cells, thallium flux FluoZin-2 fluorescence; AID 1456; 2.2% of 190,000 active;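 active = thallium flux slope and its plate-corrected score both differing from the plate sample mean at a set confidence after two filtering rounds, in either direction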;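 note: slope of fluorescence scaled to starting intensity during 10 to 20 s after thallium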
Target sequence (Q9H2X9 whole entry, looked up): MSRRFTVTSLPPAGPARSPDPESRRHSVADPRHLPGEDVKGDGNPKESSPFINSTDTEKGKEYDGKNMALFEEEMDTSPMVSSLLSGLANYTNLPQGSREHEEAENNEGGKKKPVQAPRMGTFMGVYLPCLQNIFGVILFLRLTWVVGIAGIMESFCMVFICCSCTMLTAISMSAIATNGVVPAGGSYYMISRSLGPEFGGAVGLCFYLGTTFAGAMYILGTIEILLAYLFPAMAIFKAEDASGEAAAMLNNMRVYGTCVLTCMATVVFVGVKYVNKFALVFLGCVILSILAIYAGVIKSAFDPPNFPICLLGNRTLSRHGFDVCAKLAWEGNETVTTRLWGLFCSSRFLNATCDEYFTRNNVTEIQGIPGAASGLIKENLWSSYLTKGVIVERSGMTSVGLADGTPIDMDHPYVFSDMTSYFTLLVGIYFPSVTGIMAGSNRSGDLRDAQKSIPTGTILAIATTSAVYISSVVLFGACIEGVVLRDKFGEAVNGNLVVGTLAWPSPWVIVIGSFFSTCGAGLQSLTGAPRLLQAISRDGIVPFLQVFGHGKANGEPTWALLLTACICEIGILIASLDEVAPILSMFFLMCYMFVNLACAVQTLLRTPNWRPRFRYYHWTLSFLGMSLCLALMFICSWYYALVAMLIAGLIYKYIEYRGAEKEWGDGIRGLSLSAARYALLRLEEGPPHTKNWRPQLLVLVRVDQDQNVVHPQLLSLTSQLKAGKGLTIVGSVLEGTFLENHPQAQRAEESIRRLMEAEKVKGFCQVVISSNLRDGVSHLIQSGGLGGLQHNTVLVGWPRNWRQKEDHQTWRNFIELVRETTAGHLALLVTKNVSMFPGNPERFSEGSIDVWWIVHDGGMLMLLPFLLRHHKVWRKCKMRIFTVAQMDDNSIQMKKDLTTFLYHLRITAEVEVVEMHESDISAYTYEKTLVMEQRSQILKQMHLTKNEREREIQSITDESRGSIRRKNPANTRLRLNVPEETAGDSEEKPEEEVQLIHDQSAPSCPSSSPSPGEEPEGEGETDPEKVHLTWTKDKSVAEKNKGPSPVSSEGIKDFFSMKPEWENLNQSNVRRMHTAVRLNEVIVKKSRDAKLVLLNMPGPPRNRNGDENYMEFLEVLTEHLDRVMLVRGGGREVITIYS
RAM network inh – blocks the yeast RAM network | 1.8% of 190,000 active | S. cerevisiae dse1pr::URA3 reporter, 5-FOA growth OD615, 2 d; analog-sensitive cbk1-as2 kinase mutant strain | AID 868 | inhibition, % at 50 µM;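 active = inhibition above a set limit, 3 SD over mean compound inhibition, cut at about 8.4% in these data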;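 note: 0% = DMSO-only wells with no growth and 100% = 10 µM 1-NA-PP1 full growth; inhibition rescues growth on 5-FOA so higher OD means more RAM inhibition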
Yeast life ext – extends the lifespan of yeast | S. cerevisiae growth with nicotinamide, OD615; deaD strain in restrictive glucose medium | inhibition of the nicotinamide effect, % at 10 µM | 0.68% of 130,000 active | AID 775;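 active = inhibition above a set limit, placed 3 SD over the median of all compounds, cut at about 26% in these data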;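 note: 0% = nicotinamide-treated wells and 100% = cells grown without nicotinamide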
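assay system = DeaD-strain S. cerevisiae | buffer or medium = restrictive glucose medium | reagent = 1.5 mM nicotinamide | compound = 10 µM single point, 0.25% DMSO | incubation = 48 h compound exposure at 30 °C, humidified | signal = OD615 measurement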
The depositor's hits bear a star; . = not tested or not shown.

SMILES	Yeast growth inh	WT yeast gro inh	Cl transport mod	RAM network inh	Yeast life ext
Cc1ccc2c(c1)C(c1ccccc1)CC(=O)O2 (configuration not stated)	.	.	-0.00294	.	.
COC(=O)c1ccc(C(=O)OC)c(NC(=O)CSc2cccc[n+]2[O-])c1	98.9*	1.8	1.47	-1.2	-28.5
Cc1cc(C)cc(NC(=O)COc2ccc(C(=S)N3CCOCC3)cc2)c1	.	11.6	0.365	2.4	.
COc1ccc(N(CC(=O)NCCSCc2ccco2)S(=O)(=O)c2ccccc2)cc1	.	10.2	.	9.3*	.
CCCOc1ccc(C(=O)NNC(=S)NC(=O)CC)cc1	-36.6	87.5	6.92*	0.1	9.9
CCC(CC)C(=O)c1c[nH]c(C(=O)NCCCN2CCOCC2)c1	-30.5	81.9*	-1.4	0.9	-11.3
O=C(NCc1ccccn1)NC12CC3CC(CC(C3)C1)C2	-49.1	-5.5	-0.181	1.5	31.9*
COc1cc(NC(=S)NC(=O)C(C)C)ccc1NC(=O)c1cc2ccccc2o1	.	17.9	0.0108	9.5*	.
CC(=O)N1C(=O)CC(C)N(C(C)=O)c2ccc([N+](=O)[O-])cc21 (configuration not stated)	-28.4	-11.1	0.722	1.9	2.6
N#Cc1nc(-c2ccco2)oc1NCc1ccc(F)cc1	-19.4	61.7*	.	3.9	-19.6
CCc1ccccc1NC(=S)N(Cc1cccs1)C1CCCC1	.	71.2*	-0.0114	2.7	.
CCOCCCNC(=S)NCCCNc1nc2c(C)c(C)ccc2cc1C#N	.	73.6*	.	5.1	.
COc1ccc(C2CC23N=C(c2ccccc2)OC3=O)cc1 (configuration not stated)	-13.7	6.2	2.17	-0.3	44.8*
O=C(CSc1nnc(-c2cccnc2)s1)Nc1cccc(C(=O)O)c1	-46.2	-6.0	-0.535	10.3*	5.9
CCCn1c2c(c(O)c(C(=O)Nc3ccc(OC)cc3)c1=O)CCCC2	-88.5	6.8	.	9.2*	51.1
CC(C)Nc1nc(Oc2cccc(Cl)c2Cl)cc(C(F)(F)F)n1	5.2	87.3*	0.00734	-0.6	-9.8
O=c1oc2ccc(Cl)cc2cc1-c1nnc(Nc2cccc(C(F)(F)F)c2)s1	-48.6	-7.0	-1.05	2.1	6.4
CCOC(=O)N1CCC(NC(=O)C(NC(=O)C2CCC(C)CC2)C(C)CC)CC1 (configuration not stated)	-35.6	-7.2	0.218	0.9	-10.4
COc1ccc(Cn2nnnc2C(C(C)C)N2CCc3ccccc32)cc1 (configuration not stated)	-7.3	30.2	-0.402	11.3*	8.3
CC1CCCCC1NC(=O)CN1C(=O)CSc2cc(S(=O)(=O)N3CCCCCC3)ccc21 (configuration not stated)	-21.1	18.8	-3.02	2.1	0.9
COc1ccc(C(=O)C(CN2CCOCC2)c2ccccc2)cc1 (configuration not stated)	-52.8	33.2	0.159	2.2	61.3*
CCOc1ccc(NC(=O)COc2ccc(C(=O)NCCc3ccccc3)cc2)cc1	-10.7	-7.9	-2.11	3.1	2.0
Cc1ccc(NC(=O)CSc2nc(=O)cc(N)n2CCc2ccccc2)cc1	.	8.8	-1.09	0.0	.
Cc1c(Cl)cccc1S(=O)(=O)Nc1ccnn1C	.	.	-0.405	.	.
O=C(CC1CCC1)NC(c1ccccc1)c1ccccc1	.	2.6	-1.95	1.2	.
SMILES	Yeast growth inh	WT yeast gro inh	Cl transport mod	RAM network inh	Yeast life ext
Cc1cc(Br)cnc1NC(=S)Nc1ccc(F)cc1F	.	15.8	1.69	1.1	.
CCOc1cc(/C=C/C(=O)c2ccc(C)cc2)ccc1OCC(=O)N(C)C	19.0	-24.7	0.297	0.8	-0.3
COC(=O)c1sccc1NC(=O)CSc1ccccc1NS(=O)(=O)c1ccc(F)cc1	-48.5	26.7	.	3.8	-10.7
CCc1ccc(N2C(=O)CC(NNc3nc4ccccc4s3)C2=O)cc1 (configuration not stated)	-8.8	-3.3	-0.00551	4.3	-4.6
CCOCCCNC(=O)c1ccccc1OC1CCN(S(C)(=O)=O)CC1	.	-8.2	-0.802	1.5	.
C=CSc1sc(Cl)c(N2CCOCC2)c1[N+](=O)[O-]	.	4.3	-0.299	-0.6	.
CC(C)NC(=O)NC(=O)COc1ccc(Br)cc1Br	3.8	-3.1	-0.5	-2.0	-8.1
Cc1cccc(/C(N)=N/OC(=O)c2ccc(F)cc2)c1	94.5*	-11.2	-0.0929	-1.1	-10.3
CCOC(=O)Nc1cc(NC(=O)OCC)c(C)nc1C	.	.	-0.727	.	.
S=c1[nH]nc(-c2ccncc2)n1Cc1ccco1	-41.5	-10.3	-0.613	1.3	0.2
C=CCn1c(SCC(=O)OCC)nc(C(F)(F)F)cc1=O	.	-19.4	-0.404	-2.1	.
C=CCN1C(=O)/C(=C/c2cccs2)S/C1=N\S(=O)(=O)c1ccc(F)cc1	-0.5	-10.0	-0.07	10.6*	8.7
O=C(N[C@@H](Cc1c[nH]c2ccccc12)C(=O)O)c1ccc(Cl)cc1	.	-16.1	0	8.9*	.
COCCn1c(=S)[nH]c2cc(C(=O)N3CCN(c4ccc(F)cc4)CC3)ccc2c1=O	-42.5	-2.2	.	7.3	-3.3
COc1ccc([C@H]2[C@H](C(=O)OC(C)(C)C)N3N=Cc4ccccc4C3C23C(=O)c2ccccc2C3=O)cc1OC (some centres not stated)	-10.6	8.6	-0.601	4.9	37.7*
COc1ccc(C2c3ccc(O)cc3Oc3ncn4nc(-c5ccco5)nc4c32)cc1OC (configuration not stated)	.	.	-0.0246	.	.
Cc1nc(Nc2ccccc2)sc1-c1ccccc1	-31.7	64.1*	0.644	-2.2	-5.3
O=C(NCc1ccco1)C(=O)NCC(c1ccco1)N1CCOCC1 (configuration not stated)	.	4.0	-1.02	-0.5	.
Nc1cc2c(cc1[N+](=O)[O-])OCCOCCOCCO2	.	-6.9	.	0.1	.
CCCSc1nc(N2CCCC2)c2c(c1C#N)CC(C)(C)OC2	-26.7	9.2	-0.517	8.5*	-15.8
CC(/C=C1\SC(=O)N(CCCC(=O)O)C1=O)=C\c1ccccc1	-17.6	17.8	-1.95	1.4	29.2*
COc1ccc(NC(=O)Cn2c(CCC(=O)O)ccc2-c2ccc(C)cc2)cc1	.	-5.1	1.65	-0.2	.
Cn1c(O)c(N=NC(=O)c2cccc(S(=O)(=O)N3CCCCC3)c2)c2ccccc21	-37.4	-3.2	-1.73	8.9*	2.9
CCN(CC)c1ccc(/C=N/NC(=O)OC)c(O)c1	-27.7	-15.1	1.2	-0.1	-1.4
CC(=O)Nc1nc(=S)ss1	-40.9	14.6	.	1.6	8.7
SMILES	Yeast growth inh	WT yeast gro inh	Cl transport mod	RAM network inh	Yeast life ext
Clc1ccccc1CSc1cc2c(nn1)-c1ccccc1CC2	-44.1	12.4	-0.367	10.2*	-16.1
Cc1cccc2c(=O)cc(C)n(CC(N)=O)c12	.	.	0.499	.	.
Cc1ccc(C(=O)NNC(=O)CSc2n[nH]c(-c3cccnc3)n2)cc1	.	-9.3	0.634	2.8	.
CSc1ccc(OC2CCN(Cc3ccccc3)CC2)cc1	-14.0	62.9*	.	1.1	3.4
Cc1cc(C)cc(NC(=S)N(Cc2ccc(Br)cc2)Cc2ccc(C(=O)O)cc2)c1	.	79.2*	-1.31	3.0	.
COc1ccc(OCC(=O)Nc2ccc(C)cc2)cc1	-29.9	-4.7	.	-1.2	-13.7
O=C(c1ccc(Cl)c(Cl)c1)c1cnc(Nc2ccccc2)s1	-25.7	86.8*	.	5.9	2.6
CC(C)c1ccc(C2CC(=O)c3cnc(N4CCc5ccccc5C4)nc3C2)cc1 (configuration not stated)	-32.4	58.3*	0.329	2.7	-8.7
CCOc1cc(/C=N/NC(=O)CCn2nc(C)cc2C)ccc1O	.	.	2.14	.	.
CCCCS(=O)(=O)/C=C\C=C/S(=O)(=O)CCCC	-51.0	87.6*	-1.59	-1.7	14.5
CCC(=O)Nc1sc2c(c1C#N)CC(C)(CC)OC2 (configuration not stated)	-9.4	-8.5	0.933	1.4	-21.2
COc1cc(CN(C(=S)NCC(=O)NC2CC2)C2CCCC2)cc(OC)c1OC	-14.5	-14.7	0.744	0.0	1.6
